# pIC50: −log10 of the molar value. Like-named read-outs stand apart in the source and are kept apart here.
# Key:
# [1] = molecular target: T1, recombinant Top1 (Homo sapiens, UniProt P11387); test: Top1-mediated DNA cleavage assay; type: biochemical; conditions: compound-induced DNA cleavage, score based on the activity of 1 μM camptothecin
# T1 sequence (P11387 1-765): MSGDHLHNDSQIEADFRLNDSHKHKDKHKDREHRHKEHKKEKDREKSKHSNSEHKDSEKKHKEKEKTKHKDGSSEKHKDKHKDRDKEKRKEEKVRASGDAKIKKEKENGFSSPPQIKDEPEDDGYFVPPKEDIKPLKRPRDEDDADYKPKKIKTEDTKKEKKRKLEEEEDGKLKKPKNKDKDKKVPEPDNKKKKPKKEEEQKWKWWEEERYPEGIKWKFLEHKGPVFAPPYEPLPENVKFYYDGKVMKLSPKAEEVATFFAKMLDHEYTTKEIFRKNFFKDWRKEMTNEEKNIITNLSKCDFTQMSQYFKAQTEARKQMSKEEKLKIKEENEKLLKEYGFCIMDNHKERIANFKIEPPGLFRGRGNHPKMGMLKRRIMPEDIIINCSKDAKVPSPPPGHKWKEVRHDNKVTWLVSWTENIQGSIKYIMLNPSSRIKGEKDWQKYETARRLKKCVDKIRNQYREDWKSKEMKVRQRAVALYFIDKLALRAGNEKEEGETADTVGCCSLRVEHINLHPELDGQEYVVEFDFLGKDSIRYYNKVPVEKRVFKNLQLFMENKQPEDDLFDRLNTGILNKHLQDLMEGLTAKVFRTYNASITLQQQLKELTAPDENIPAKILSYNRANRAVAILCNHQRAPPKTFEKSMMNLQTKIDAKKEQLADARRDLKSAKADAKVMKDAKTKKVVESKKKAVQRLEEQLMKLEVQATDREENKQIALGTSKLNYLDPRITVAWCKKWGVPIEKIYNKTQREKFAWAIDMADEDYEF
# [2] = system: panel of 60 different human cancer cell lines; test: NCI-60 five-dose assay, mean graph midpoint; type: cell-based; conditions: mean graph midpoint of growth inhibition, five-dose assay 10^–8 to 10^–4 M
# [3] = system: melanoma, UACC-62; test: NCI-60 five-dose assay, UACC-62; type: cell-based; conditions: Homo sapiens, UACC-62, read-out: cytotoxicity GI50, melanoma, UACC-62
# In short: (§1)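 Run in the National Cancer Institute's NCI-60 human cancer cell panel. Test compounds were first screened in a one-dose assay at 10–5 M, reading growth percent relative to vehicle-treated control.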
# [4] = molecular target: recombinant TDP1 (Homo sapiens, UniProt Q9NUW8); test: Gel-based assay measuring the inhibition of recombinant TDP1; type: biochemical
# In short: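 Gel assay: a 5′-[32P]-labeled single-stranded DNA oligonucleotide with a 3′-phosphotyrosine (N14Y) was incubated with 5 pM recombinant TDP1 and test compound for 15 min at room temperature. Samples were run on 16% denaturing PAGE and quantified by phosphorimager densitometry.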
# [5] = system: renal, SN12C; test: NCI-60 five-dose assay, SN12C; type: cell-based; conditions: Homo sapiens, read-out: cytotoxicity GI50, renal, SN12C
# In short: as §1
# [6] = read-out: TDP1 inhibition, score according to IC50
# Sequence of recombinant TDP1 (Q9NUW8 whole entry): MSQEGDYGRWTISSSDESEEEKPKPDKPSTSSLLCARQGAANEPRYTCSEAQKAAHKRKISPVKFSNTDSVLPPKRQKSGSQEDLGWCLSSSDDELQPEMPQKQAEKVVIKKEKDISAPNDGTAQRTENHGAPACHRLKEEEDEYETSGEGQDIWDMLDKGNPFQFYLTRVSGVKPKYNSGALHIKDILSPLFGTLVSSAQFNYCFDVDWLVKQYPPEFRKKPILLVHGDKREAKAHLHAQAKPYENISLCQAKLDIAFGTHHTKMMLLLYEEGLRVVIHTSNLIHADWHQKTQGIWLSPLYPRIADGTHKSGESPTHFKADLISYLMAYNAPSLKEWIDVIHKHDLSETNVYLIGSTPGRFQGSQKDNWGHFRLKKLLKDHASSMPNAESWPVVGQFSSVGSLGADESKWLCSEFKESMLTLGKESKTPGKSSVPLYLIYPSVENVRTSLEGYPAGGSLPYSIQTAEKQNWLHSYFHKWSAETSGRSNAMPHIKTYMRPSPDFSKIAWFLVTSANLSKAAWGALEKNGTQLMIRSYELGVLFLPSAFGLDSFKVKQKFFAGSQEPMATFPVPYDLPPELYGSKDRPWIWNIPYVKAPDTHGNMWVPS
SMILES,Top1 cleavage [1],MGM [2] [µM],"pIC50 [4, 6]",other results
"COc1cc2c3c(n(CC(O)CO)c(=O)c2cc1OC)-c1cc2c(cc1C3=O)OCO2 (stereo not drawn) [Compound 52, (2′RS)-5,6-Dihydro-6-(2′,3′-dihydroxypropyl)-2,3-dimethoxy-8,9-methylenedioxy-5,11-dioxo-11H-indeno[1,2-c]isoquinoline]",++++,0.065 ± 0.011,–,–
"COc1cc2c3c(n(C[C@H](O)CO)c(=O)c2cc1OC)-c1cc2c(cc1C3=O)OCO2 [Compound 53, (2′S)-5,6-Dihydro-6-(2′,3′-dihydroxypropyl)-2,3-dimethoxy-8,9-methylenedioxy-5,11-dioxo-11H-indeno[1,2-c]isoquinoline]",++++,0.049 ± 0.003,–,–
"COc1cc2c3c(n(C[C@@H](O)CO)c(=O)c2cc1OC)-c1cc2c(cc1C3=O)OCO2 [Compound 54, (2′R)-5,6-Dihydro-6-(2′,3′-dihydroxypropyl)-2,3-dimethoxy-8,9-methylenedioxy-5,11-dioxo-11H-indeno[1,2-c]isoquinoline]",++++,0.166 ± 0.005,–,GI50 [3]: 0.025 µM
"COc1cc2c3c(n(C[C@@H](O)[C@H](O)[C@H](O)CO)c(=O)c2cc1OC)-c1cc2c(cc1C3=O)OCO2 [Compound 55, (2′R,3′S,4′R)-5,6-Dihydro-6-(2′,3′,4′,5′-tetrahydroxypentyl)-2,3-dimethoxy-8,9-methylenedioxy-5,11-dioxo-11H-indeno[1,2-c]isoquinoline]","+++ (+++, between 75% and 95% activity)",5.62 ± 0.18,–,–
"COc1cc2c3c(n(C[C@H](O)[C@H](O)[C@H](O)CO)c(=O)c2cc1OC)-c1cc2c(cc1C3=O)OCO2 [Compound 56, (2′S,3′S,4′R)-5,6-Dihydro-6-(2′,3′,4′,5′-tetrahydroxypentyl)-2,3-dimethoxy-8,9-methylenedioxy-5,11-dioxo-11H-indeno[1,2-c]isoquinoline]",–,1.43 ± 0.44,3.95 to 4.43,–
"COc1cc2c3c(n(C[C@@H](O)[C@@H](O)[C@H](O)CO)c(=O)c2cc1OC)-c1cc2c(cc1C3=O)OCO2 [Compound 57, (2′R,3′R,4′R)-5,6-Dihydro-6-(2′,3′,4′,5′-tetrahydroxypentyl)-2,3-dimethoxy-8,9-methylenedioxy-5,11-dioxo-11H-indeno[1,2-c]isoquinoline]",++++,2.94 ± 0.52,–,–
"COc1cc2c3c(n(C[C@H](O)[C@@H](O)[C@@H](O)[C@H](O)CO)c(=O)c2cc1OC)-c1cc2c(cc1C3=O)OCO2 [Compound 59, (2′S,3′R,4′S,5′R)-5,6-Dihydro-6-(2′,3′,4′,5′,6′-pentahydroxyhexyl)-2,3-dimethoxy-8,9-methylenedioxy-5,11-dioxo-11H-indeno[1,2-c]isoquinoline]","++ (++, between 50% and 75% activity)",–,3.95 to 4.43,–
"COc1cc2c3c(n(C[C@H](O)[C@@H](O)[C@H](O)[C@H](O)CO)c(=O)c2cc1OC)-c1cc2c(cc1C3=O)OCO2 [Compound 60, (2′S,3′R,4′R,5′R)-5,6-Dihydro-6-(2′,3′,4′,5′,6′-pentahydroxyhexyl)-2,3-dimethoxy-8,9-methylenedioxy-5,11-dioxo-11H-indeno[1,2-c]isoquinolone]","+++ (+++, between 75% and 95% activity)",–,–,–
"COc1cc2c3c(n(C[C@@H](O)[C@@H](O)[C@H](O)[C@H](O)CO)c(=O)c2cc1OC)-c1cc2c(cc1C3=O)OCO2 [Compound 61, (2′R,3′R,4′R,5′R)-5,6-Dihydro-6-(2′,3′,4′,5′,6′-pentahydroxyhexyl)-2,3-dimethoxy-8,9-methylenedioxy-5,11-dioxo-11H-indeno[1,2-c]isoquinoline]",++++,–,–,–
COc1cc2c3c(n(C[C@@H]4O[C@H](CO)[C@@H](O)[C@H](O)[C@H]4O)c(=O)c2cc1OC)-c1cc2c(cc1C3=O)OCO2 [Compound 62],"++ (++, between 50% and 75% activity)",–,3.95 to 4.43,pIC50 ([4]; read-out: TDP1 IC50): ≤ 4.92
"O=C1c2ccccc2-c2c1c1ccc([N+](=O)[O-])cc1c(=O)n2CC(O)CO (stereo not drawn) [Compound 63, (2′RS)-5,6-Dihydro-6-(2′,3′-dihydroxypropyl)-3-nitro-5,11-dioxo-11H-indeno[1,2-c]isoquinoline]","+++ (+++, between 75% and 95% activity)",0.389 ± 0.013,–,–
"O=C1c2ccccc2-c2c1c1ccc([N+](=O)[O-])cc1c(=O)n2C[C@@H](O)CO [Compound 64, (2′R)-5,6-Dihydro-6-(2′,3′-dihydroxypropyl)-3-nitro-5,11-dioxo-11H-indeno[1,2-c]isoquinoline]","+++ (+++, between 75% and 95% activity)",0.332 ± 0.022,–,–
"O=C1c2ccccc2-c2c1c1ccc([N+](=O)[O-])cc1c(=O)n2C[C@@H](O)[C@H](O)[C@H](O)CO [Compound 65, (2′R,3′S,4′R)-5,6-Dihydro-6-(2′,3′,4′,5′-tetrahydroxypentyl)-3-nitro-5,11-dioxo-11H-indeno[1,2-c]isoquinoline]",++++,1.58,3.95 to 4.43,GI50 [5]: 2.69 µM
"O=C1c2ccccc2-c2c1c1ccc([N+](=O)[O-])cc1c(=O)n2C[C@H](O)[C@H](O)[C@H](O)CO [Compound 66, (2′S,3′S,4′R)-5,6-Dihydro-6-(2′,3′,4′,5′-tetrahydroxypentyl)-3-nitro-5,11-dioxo-11H-indeno[1,2-c]isoquinoline]",++++(+),0.508 ± 0.041,–,–
"O=C1c2ccccc2-c2c1c1ccc([N+](=O)[O-])cc1c(=O)n2C[C@@H](O)[C@@H](O)[C@H](O)CO [Compound 67, (2′R,3′R,4′R)-5,6-Dihydro-6-(2′,3′,4′,5′-tetrahydroxypentyl)-3-nitro-5,11-dioxo-11H-indeno[1,2-c]isoquinoline]",++++,1.66,4.43 to 4.92,–
"O=C1c2ccccc2-c2c1c1ccc([N+](=O)[O-])cc1c(=O)n2C[C@H](O)[C@@H](O)[C@H](O)CO [Compound 68, (2′S,3′R,4′R)-5,6-Dihydro-6-(2′,3′,4′,5′-tetrahydroxypentyl)-3-nitro-5,11-dioxo-11H-indeno[1,2-c]isoquinoline]",++++(+),0.372 ± 0.024,3.95 to 4.43,–
"O=C1c2ccccc2-c2c1c1ccc([N+](=O)[O-])cc1c(=O)n2C[C@@H](O)[C@@H](O)[C@H](O)[C@H](O)CO [Compound 70, (2′R,3′R,4′R,5′R)-5,6-Dihydro-6-(2′,3′,4′,5′,6′-pentahydroxyhexyl)-3-nitro-5,11-dioxo-11H-indeno[1,2-c]isoquinoline]",++++,16.6,3.95 to 4.43,–
O=C1c2ccccc2-c2c1c1ccc([N+](=O)[O-])cc1c(=O)n2C[C@@H]1O[C@H](CO)[C@@H](O)[C@H](O)[C@H]1O [Compound 71],"++ (++, between 50% and 75% activity)",–,4.43 to 4.92,pIC50 [4]: ≤ 4.92

# — PMC3983348 (Journal of Medicinal Chemistry, 2014)
